# Experimental data of several laboratories.
# Compare with care: the assays were run in different laboratories.
# Effect on: cell growth or viability
SMILES,cell line,test,setting,quantity,result
O=C(C=Cc1cccc(F)c1)Nc1cc(-c2ccnc(N3CCC(O)CC3)c2)ccn1,A549,MTT,5 µM,inhibition,65%
Cc1nc(NC(=O)N2CCC[C@H]2C(N)=O)sc1-c1ccnc(C(C)(C)C(F)(F)F)c1,A549,MTT,,IC50,11.1 µM
CCc1c(C)c2ccc(OCC(=O)NNC(=S)Nc3ccccc3)c(C)c2oc1=O,PC-3,MTT,125 µg/mL,viability,4.76%
Cc1nc(Nc2ccc3c(c2)C(C)(C)C(=O)N3C)c2ccccc2n1,A549,MTT,,IC50,2.09 µM
COc1cccc2c1C(=O)c1c(O)c3c(c(O)c1C2=O)C[C@@](O)(C(=O)CO)C[C@@H]3O[C@H]1C[C@H](N)[C@H](O)[C@H](C)O1,HUVEC,MTT,24 h,IC50,6.5 µM
CCc1c(C)c2ccc(OCc3nnc(S)n3N)c(C)c2oc1=O,PC-3,MTT,125 µg/mL,viability,11.3%
Cc1cccc(/C=C/C(=O)Nc2cccc(-c3ccnc(N4CCC(O)CC4)c3)c2)c1,A549,MTT,5 µM,inhibition,54.8%
O=C(O)c1ccc2c(c1)nc(Nc1cccc(Cl)c1)c1ccncc12,NCI-H522,resazurin,48 h,IC50,9.3 µM
Cc1c(Cc2ccccc2)c(=O)oc2c(C)c(OCC(=O)NN=Cc3ccc(Cl)cc3)ccc12,PC-3,MTT,31.25 µg/mL,viability,61.2%
Cc1ccc(-c2cc(-c3ccc(Cl)c(F)c3)c3c(=O)[nH]c(=O)[nH]c3n2)cc1,PC-3,MTT,48 h,IC50,21.2 µM
Cc1nc(Nc2ccc3c(c2)/C(=C/c2ccccc2)C(=O)N3C)c2ccccc2n1,A549,MTT,,IC50,27.8 µM
COc1ccc(-c2cc(-c3ccc(OC)cc3)c3c(=O)[nH]c(=O)[nH]c3n2)cc1,PC-3,MTT,48 h,IC50,12.3 µM
C=CC(=O)NC1CCN(c2ncc3ncnc(Nc4ccc(Oc5ccc6c(c5)ncn6C)c(C)c4)c3n2)CC1,A549,,,EC50,6.34 µM
CCNC(=S)NNC(=O)COc1ccc2c(C)c(CC)c(=O)oc2c1C,PC-3,MTT,31.25 µg/mL,viability,99%
COc1cccc2c1C(=O)c1c(O)c3c(c(O)c1C2=O)C[C@@](O)(C(=O)CO)C[C@@H]3O[C@H]1C[C@H](N)[C@H](O)[C@H](C)O1,A549,MTT,"50 µg/mL, 48 h, serum-free",viability,20.2%
Cc1cc(NC(=O)C=Cc2ccccc2)cc(-c2ccnc(N3CCC(O)CC3)c2)c1,A549,MTT,5 µM,inhibition,37.6%
COc1ccc(-c2cc(-c3ccc(Br)cc3)c3c(=O)[nH]c(=O)[nH]c3n2)cc1,PC-3,MTT,48 h,IC50,15.9 µM
O=C(C=Cc1ccccc1)Nc1cc(-c2ccnc(N3CCC(O)CC3)c2)ccn1,A549,MTT,5 µM,inhibition,73.1%
C=CCOc1ccc2c(C)c(CC)c(=O)oc2c1C,PC-3,MTT,500 µg/mL,viability,7.08%
Cc1cc(NC(=O)C=Cc2ccccc2)cc(-c2ccnc(N3CCOCC3)c2)c1,A549,MTT,5 µM,inhibition,17.7%
CC(=NNC(=O)COc1ccc2c(C)c(Cc3ccccc3)c(=O)oc2c1C)c1ccc(Br)cc1,PC-3,MTT,31.25 µg/mL,viability,14%
Cc1cccc(/C=C/C(=O)Nc2cc(-c3ccnc(N4CCC(O)CC4)c3)ccn2)c1,A549,MTT,5 µM,inhibition,74.5%
Cc1c(Cc2ccccc2)c(=O)oc2c(C)c(OCC(=O)NN=Cc3ccccc3)ccc12,PC-3,MTT,125 µg/mL,viability,21.2%
O=C(CCc1ccccc1)Nc1cc(-c2ccnc(N3CCC(O)CC3)c2)ccn1,A549,MTT,5 µM,inhibition,65.7%
Cc1nc(Nc2ccc3c(c2)/C(=C/c2ccccc2C)C(=O)N3C)c2ccccc2n1,A549,MTT,,IC50,21.6 µM
CCc1c(C)c2ccc(OCC=Cc3ccccc3)c(C)c2oc1=O,PC-3,MTT,250 µg/mL,viability,18.1%
O=C(C=Cc1ccc(F)cc1)Nc1cc(-c2ccnc(N3CCC(O)CC3)c2)ccn1,A549,MTT,5 µM,inhibition,65.9%
CCC[C@H]1NC(=O)[C@H](Cc2cc(Cl)ccc2-c2cnn(C)c2)N(C)C(=O)[C@H](CC(C)C)NC(=O)[C@@H](N(C)C(=O)[C@H](CCCCN2CCOCC2)NC(=O)[C@@H](c2cccnc2)C2CCCCC2)CCCCNC1=O,NCI-H1048,MTT,5 days,GI50,3 µM
